Test results taken from ChEMBL document CHEMBL1151953, “Biomimetic transformation and biological activities of Globiferin, a terpenoid benzoquinone from Cordia globifera” (J Nat Prod, 2009).
In brackets after ≈: the same amount, converted by molar mass.

Key:
Plasmodium falciparum = assay: Antiplasmodial activity against multidrug-resistant Plasmodium falciparum K1; type: functional, organism-based
Method in brief: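 Parasites kept in continuous in vitro culture (Trager–Jensen method); activity assessed by a microculture radioisotope technique.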

[1] = test system: Mycobacterium tuberculosis; assay: Antimicrobial activity against Mycobacterium tuberculosis H37Ra by microplate alamar blue assay; type: functional, organism-based
NCI-H187 = assay: Cytotoxicity against human NCI-H187 cells by sulforhodamine B assay; type: functional, cell-based
Method in brief: (§1)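 Cell lines used were KB (human oral epidermoid carcinoma), BC (human breast cancer), NCI-H187 (human small cell lung cancer) and Vero (African green monkey kidney fibroblasts). Cytotoxicity was read colorimetrically by the Skehan method, with ellipticine as the reference substance.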

Vero = assay: Cytotoxicity against african green monkey Vero cells by sulforhodamine B assay; type: cell-based; settings: Chlorocebus sabaeus; method in brief: as §1
Candida albicans = assay: Antifungal activity against Candida albicans by XTT assay; type: functional, organism-based
KB = assay: Cytotoxicity against human KB cells by sulforhodamine B assay; type: functional, cell-based; method in brief: as §1
[2] = Cytotoxicity against human BC1 cells by sulforhodamine B assay; type: functional, cell-based; method in brief: as §1

Row | Compound | IC50 (Plasmodium falciparum) | MIC [1] | IC50 (NCI-H187) | IC50 (Vero) | IC50 (Candida albicans) | IC50 (KB) | IC50 [2] | IC50 [1]
1 | C[C@H]1[C@@H](O)O[C@@H]2O[C@@]3(C)CC[C@H]4[C@H](C)CC[C@@H]1[C@@]24OO3 [ARTENIMOL] | 0.0012 µg/mL (≈ 0.00422 µM) | – | – | – | – | – | – | –
2 | C=C[C@@]1(C)CC2=C(C[C@H]1C(=C)C)C(=O)C=CC2=O [Cordiachrome C] | 0.2 µg/mL (≈ 0.825 µM) | 1.5 µg/mL (≈ 6.19 µM) | 0.2 µg/mL (≈ 0.825 µM) | 1.4 µg/mL (≈ 5.78 µM) | 4.6 µg/mL (≈ 19 µM) | 1.5 µg/mL (≈ 6.19 µM) | 1.8 µg/mL (≈ 7.43 µM) | –
3 | C/C1=C/CC/C(C)=C/CC2=C(C1)C(=O)C=CC2=O [GLOBIFERIN] | 2.1 µg/mL (≈ 8.67 µM) | 6.2 µg/mL (≈ 25.6 µM) | 0.5 µg/mL (≈ 2.06 µM) | > 50 µg/mL | > 20 µg/mL | > 20 µg/mL | > 20 µg/mL | –
4 | C/C(C=O)=C\CCC1(C)C=Cc2cc(O)ccc2O1 (stereo not drawn) [ELAEAGIN] | 3.6 µg/mL (≈ 13.9 µM) | 12.5 µg/mL (≈ 48.4 µM) | 6.1 µg/mL (≈ 23.6 µM) | 20 µg/mL (≈ 77.4 µM) | > 20 µg/mL | > 20 µg/mL | > 20 µg/mL | –
5 | C/C(C=O)=C\CC/C(C)=C/Cc1cc(O)ccc1O [ALLIODORIN] | 3.1 µg/mL (≈ 11.9 µM) | 12.5 µg/mL (≈ 48 µM) | 2.2 µg/mL (≈ 8.45 µM) | 14.1 µg/mL (≈ 54.2 µM) | > 20 µg/mL | 12 µg/mL (≈ 46.1 µM) | 10.3 µg/mL (≈ 39.6 µM) | –
6 | C=C1CCC[C@@]2(C)CC3=C(C[C@@H]12)C(=O)C=CC3=O [CORDIACHROME B] | 1.5 µg/mL (≈ 6.19 µM) | 12.5 µg/mL (≈ 51.6 µM) | 0.4 µg/mL (≈ 1.65 µM) | 1.7 µg/mL (≈ 7.02 µM) | 7.7 µg/mL (≈ 31.8 µM) | 6 µg/mL (≈ 24.8 µM) | 6.4 µg/mL (≈ 26.4 µM) | –
7 | Cc1c2ccncc2c(C)c2c1[nH]c1ccccc12 [ELLIPTECINE] | – | – | 0.3 µg/mL (≈ 1.22 µM) | – | – | – | 0.2 µg/mL (≈ 0.812 µM) | –
8 | C[C@@H]1[C@H](O)[C@@H](C)/C=C/C=C/C=C/C=C/C=C/C=C/C=C/[C@H](O[C@@H]2O[C@H](C)[C@@H](O)[C@H](N)[C@@H]2O)C[C@@H]2O[C@](O)(C[C@@H](O)C[C@@H](O)[C@H](O)CC[C@@H](O)C[C@@H](O)CC(=O)O[C@H]1C)C[C@H](O)[C@H]2C(=O)O [AMPHOTERICIN B] | – | – | – | – | 0.08 µg/mL (≈ 0.0866 µM) | – | – | –
9 | NNC(=O)c1ccncc1 [ISONIAZID] | – | – | – | – | – | – | – | 0.05 µg/mL (≈ 0.365 µM)
10 | C=C[C@]1(C)Cc2c(OC(=O)c3ccccc3)ccc(OC(=O)c3ccccc3)c2C[C@@H]1C(=C)C | > 20 µg/mL | 200 µg/mL (≈ 442 µM) | > 20 µg/mL | > 50 µg/mL | > 20 µg/mL | > 20 µg/mL | > 20 µg/mL | –
11 | C=C[C@]1(C)Cc2c(OC(C)=O)ccc(OC(C)=O)c2C[C@@H]1C(=C)C | 0.4 µg/mL (≈ 1.22 µM) | 25 µg/mL (≈ 76.1 µM) | 5.1 µg/mL (≈ 15.5 µM) | 7.3 µg/mL (≈ 22.2 µM) | > 20 µg/mL | 8.5 µg/mL (≈ 25.9 µM) | 9.2 µg/mL (≈ 28 µM) | –
12 | NC[C@H]1O[C@H](O[C@H]2[C@H](O)[C@@H](O[C@H]3O[C@H](CO)[C@@H](O)[C@H](N)[C@H]3O)[C@H](N)C[C@@H]2N)[C@H](O)[C@@H](O)[C@@H]1O [KANAMYCIN] | – | – | – | – | – | – | – | 2.5 µg/mL (≈ 5.16 µM)
13 | CO[C@H]1/C=C/O[C@@]2(C)Oc3c(C)c(O)c4c(O)c(c(/C=N/N5CCN(C)CC5)c(O)c4c3C2=O)NC(=O)/C(C)=C\C=C\[C@H](C)[C@H](O)[C@@H](C)[C@@H](O)[C@@H](C)[C@H](OC(C)=O)[C@@H]1C [RIFAMPIN] | – | – | – | – | – | – | – | 0.0047 µg/mL (≈ 0.00571 µM)
14 | CC(C)=CCCC1(C)C=Cc2cc(O)ccc2O1 (stereo not drawn) [CORDIACHROMENE A] | > 20 µg/mL | 12.5 µg/mL (≈ 51.2 µM) | > 20 µg/mL | > 50 µg/mL | 11.2 µg/mL (≈ 45.8 µM) | > 20 µg/mL | > 20 µg/mL | –
